Data taken from ChEMBL document CHEMBL4428045, “Antioxidant properties of thio-caffeine derivatives: Identification of the newly synthesized 8-[(pyrrolidin-1-ylcarbonothioyl)sulfanyl]caffeine as antioxidant and highly potent cytoprotective agent” (Bioorg Med Chem Lett, 2016).
Activity calls are given as the source filed them. The rule behind the calls is not given here.

Key:
[1] = Antioxidant activity assessed as DPPH radical scavenging activity at 0.1 mg/ml incubated for 30 mins in dark by spectrophotometric analysis relative to trolox; type: functional
[2] = Antioxidant activity assessed as ferric ion reducing activity using Fe3+(CN-)6 at 0.025 to 0.1 mg/ml incubated for 20 mins by spectrophotometric analysis relative to trolox; type: functional; parameters: scale not given: the % may be the effect or the level left
[3] = Antioxidant activity assessed as ferric ion reducing activity using Fe3+(CN-)6 at 0.025 to 0.1 mg/ml incubated for 20 mins by spectrophotometric analysis relative to BHT; type: functional
Erythrocyte [4] = assay: Cytoprotection against AAPH-induced haemolysis in human erythrocytes at 0.01 to 1 mg/l pre-incubated for 20 mins before 60 mM AAPH addition for 4 hrs by spectrophotometric analysis; type: functional; settings: in the assay text read “0.025 to 0.1 mg/ml” for “0.01 to 1 mg/l”
How it was run: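 Human erythrocytes (RBCs) pre-incubated 20 min with compound or the standards Trolox and BHT, then challenged with 60 mM AAPH to induce free-radical haemolysis. Data are means SD (n = 4), with significance set at p < 0.05.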

[5] = Hemolytic activity in human erythrocytes at 0.1 mg/ml incubated for 60 mins by spectrophotometric analysis; type: ADME, cell-based, Erythrocyte; settings: read-out: Activity
How it was run: (§1)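 RBCs were incubated with compound for 60 min. Haemolysis below 5% was taken as not significant.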

[6] = Antioxidant activity assessed as DPPH radical scavenging activity at 0.1 mg/ml incubated for 30 mins in dark by spectrophotometric analysis relative to BHT; type: functional
Erythrocyte [7] = assay: Hemolytic activity in human erythrocytes assessed as change in cell shape by measuring discocytes level at 0.1 mg/ml incubated for 60 mins by […]; type: ADME, cell-based; settings: 1 h
[8] = Induction of hemolysis in human erythrocytes assessed as effect on osmotic resistance at 0.1 mg/ml incubated for 60 mins by erythrocyte osmotic fragility assay; type: cell-based; settings: 1 h
How it was run: (§2)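 After 60 min of compound treatment, RBC osmotic resistance was expressed as %NaCl and compared with untreated control cells (p < 0.05).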

[9] = Metal chelating activity of the compound assessed as inhibition of Fe2+-ferrozine complex formation incubated for 10 mins by spectrophotometric analysis; type: functional
[10] = Antioxidant activity assessed as DPPH radical scavenging activity at 0.025 to 0.1 mg/ml incubated for 30 mins in dark by spectrophotometric analysis; type: functional
[11] = Antioxidant activity assessed as ferric ion reducing activity using Fe3+(CN-)6 incubated for 20 mins by spectrophotometric analysis; type: functional
[12] = Antioxidant activity assessed as ferric ion reducing activity using Fe3+(CN-)6 at 0.1 mg/ml incubated for 20 mins by spectrophotometric analysis relative to trolox; type: functional; parameters: scale not given: the % may be the effect or the level left
[13] = Antioxidant activity assessed as DPPH radical scavenging activity incubated for 30 mins in dark by spectrophotometric analysis; type: functional
[14] = Antioxidant activity assessed as ferric ion reducing activity using Fe3+(CN-)6 at 0.1 mg/ml incubated for 20 mins by spectrophotometric analysis relative to BHT; type: functional
[15] = Hemolytic activity in human erythrocytes at 0.025 mg/ml incubated for 60 mins by spectrophotometric analysis; type: ADME, cell-based, Erythrocyte; settings: read-out: Activity; how it was run: as §1
Erythrocyte [16] = assay: Hemolytic activity in human erythrocytes assessed as echinocytes/spherocytes formation incubated for 60 mins by microscopic analysis; type: ADME, cell-based; settings: 1 h
How it was run: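 RBCs were incubated with compound for 60 min, and cell morphology was then assessed by optical microscopy for echinocytes, spherocytes and RBC ghosts.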

[17] = Induction of hemolysis in human erythrocytes assessed as change in RBC shape by measuring echinocytes and spherocytes level at 0.1 mg/ml preincubated for 60 mins followed by AAPH induction measured after 4 hrs by […]; type: cell-based
[18] = Induction of hemolysis in human erythrocytes assessed as reduction in osmotic resistance at 0.1 mg/ml incubated for 60 mins by erythrocyte osmotic fragility assay relative to NaCl (reference value: 0.451%); type: cell-based; parameters: scale not given: the % may be the effect or the level left; settings: 1 h; how it was run: as §2
[19] = Hemolytic activity in human erythrocytes at 0.05 mg/ml incubated for 60 mins by spectrophotometric analysis; type: ADME, cell-based, Erythrocyte; settings: read-out: Activity; how it was run: as §1

CC(C)Sc1nc2c(c(=O)n(C)c(=O)n2C)n1C
Activity [1]: 34%
Activity [2]: 38%
Activity [3]: Active
Activity (Erythrocyte [4]): 10%
hemolysis at 1 h, 0.1 mg/ml [5]: 0 to 5%
Activity [6]: Active
Activity (Erythrocyte [7]): Non-Toxic
Activity [8]: Non-Toxic
Activity [9]: inactive

CCCSc1nc2c(c(=O)n(C)c(=O)n2C)n1C
Activity (Erythrocyte [4]): inactive
hemolysis at 1 h, 0.1 mg/ml [5]: 0 to 5%
Activity (Erythrocyte [7]): Non-Toxic
Activity [8]: Non-Toxic
Activity [9]: inactive
Activity [10]: < 10%

Cn1c(=O)c2c(ncn2C)n(C)c1=O [CAFFEINE]
Activity (Erythrocyte [4]): 10%
hemolysis at 1 h, 0.1 mg/ml [5]: 0 to 5%
Activity (Erythrocyte [7]): Non-Toxic
Activity [8]: Non-Toxic
Activity [9]: inactive
Activity [10]: < 10%

Cc1c(C)c2c(c(C)c1O)CCC(C)(C(=O)O)O2 (centres undefined)
Activity (Erythrocyte [4]): Active

Cn1c(=O)c2c(nc(SC(=S)N3CCCC3)n2C)n(C)c1=O
Activity [1]: 67%
Activity [11]: Dose-dependent effect
Activity [12]: 65%
Activity [13]: Dose-dependent effect
Activity (Erythrocyte [4]): Active
hemolysis at 1 h, 0.1 mg/ml [5]: 0 to 5%
Activity (Erythrocyte [7]): Non-Toxic
Activity [8]: Non-Toxic
Activity [9]: inactive
Activity [14]: Active

CSc1nc2c(c(=O)n(C)c(=O)n2C)n1C
Activity (Erythrocyte [4]): 10%
hemolysis at 1 h, 0.1 mg/ml [5]: 0 to 5%
Activity (Erythrocyte [7]): Non-Toxic
Activity [8]: Non-Toxic
Activity [9]: inactive
Activity [10]: < 10%

CCSc1nc2c(c(=O)n(C)c(=O)n2C)n1C
Activity (Erythrocyte [4]): 10%
hemolysis at 1 h, 0.1 mg/ml [5]: 0 to 5%
Activity (Erythrocyte [7]): Non-Toxic
Activity [8]: Non-Toxic
Activity [9]: inactive
Activity [10]: < 10%

Cc1cc(C(C)(C)C)c(O)c(C(C)(C)C)c1
Activity [1]: Active
Activity [11]: Active

Cn1c(=O)c2c(nc(Sc3ccccc3)n2C)n(C)c1=O
hemolysis at 1 h, 0.025 mg/ml [15]: < 5%
Activity (Erythrocyte [4]): inactive
hemolysis at 1 h, 0.1 mg/ml [5]: 57.2%
Activity [8]: Toxic
Activity (Erythrocyte [16]): Toxic
Activity [17]: Toxic
Activity [9]: inactive
Activity [10]: < 10%
Activity [18]: 0.488%
hemolysis at 1 h, 0.05 mg/ml [19]: 26.9%

Cn1c(=O)c2c(nc(SC(C)(C)C)n2C)n(C)c1=O
Activity (Erythrocyte [4]): inactive
hemolysis at 1 h, 0.1 mg/ml [5]: 0 to 5%
Activity (Erythrocyte [7]): Non-Toxic
Activity [8]: Non-Toxic
Activity [9]: inactive
Activity [10]: < 10%

Cn1c(=S)c2c(ncn2C)n(C)c1=S
Activity (Erythrocyte [4]): Active
hemolysis at 1 h, 0.1 mg/ml [5]: 0 to 5%
Activity (Erythrocyte [7]): Non-Toxic
Activity [8]: Non-Toxic
Activity [9]: inactive
Activity [10]: < 10%

Cn1c(=S)c2c(ncn2C)n(C)c1=O
Activity (Erythrocyte [4]): Active
hemolysis at 1 h, 0.1 mg/ml [5]: 0 to 5%
Activity (Erythrocyte [7]): Non-Toxic
Activity [8]: Non-Toxic
Activity [9]: inactive
Activity [10]: < 10%
